By pIC50 is commonly meant the IC50 on a negative log10 scale, so that one unit is a factor of ten. Low readings indicate a large IC50, high ones a small IC50. Broadly, the pKi is the negative decadic logarithm of the Ki, by convention in mol/L. A higher pKi goes with a small Ki.

pIC50, pKi: −log10 of the molar value.

Assay [1] is described as follows: Inhibition of pig pancreatic cholesterol esterase preincubated for 5 mins by spectrophotometry. Further details: species or system Sus scrofa. In short, it runs like this:
(§1)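 Porcine CEase in 100 mM sodium phosphate, 100 mM NaCl, pH 7.0, with 6 mM taurocholate (final), 3% acetonitrile, 3% DMSO. Inhibitor pre-mixed with 200 µM pNPB for 5 min at 25 °C. Reaction started with enzyme (10 ng/mL final), A405 followed for 6 min. Rates taken from linear steady-state turnover. Duplicates at five inhibitor concentrations. Residual activity at infinite [I] and IC50 come from non-linear regression of rate versus [I].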

A further assay has as its target Acetylcholinesterase (Electrophorus electricus, UniProt O42275). Nature of the assay: Inhibition of Electrophorus electricus acetylcholinesterase preincubated for 15 mins by spectrophotometry.
Assay [2] can be described thus: Selectivity ratio of IC50 for Electrophorus electricus acetylcholinesterase to IC50 for pig cholesterol esterase. A digest of the protocol: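 IC50 ratio taken between two assays. AChE: E. electricus enzyme, 15 min preincubation, ATCh 500 µM with DTNB, read at 412 nm, pH 7.3. Porcine CEase: 10 ng/mL, 5 min preincubation of inhibitor with substrate, pNPB 200 µM with taurocholate 6 mM, read at 405 nm, pH 7.0.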

The species entered for assay [3] is Sus scrofa. Nature of the assay: Inhibition of pig pancreatic cholesterol esterase assessed as residual enzyme activity at infinite compound concentration preincubated for 5 mins by spectrophotometry. In short, it runs like this:
as §1

Assay [4] is filed under the species Sus scrofa. Nature of the assay: Ratio of binding affinity to free pig pancreatic cholesterol esterase to binding affinity to substrate-bound pig pancreatic cholesterol esterase. In short, it runs like this: (§2)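 Porcine CEase, pNPB hydrolysis read at 405 nm, 25 °C, pH 7.0 phosphate/NaCl buffer with 6 mM taurocholate. Quadruplicates covered five inhibitor levels (2–10 µM) crossed with five substrate levels (100–300 µM), after a 5 min preincubation. The uninhibited rate at 200 µM substrate was set to 100%. Ki, α and β come from replots of specific velocity using σ/[1+σ], with σ = [S]/Km and a separately determined Km.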

The nature of assay [5]: Mixed inhibition of pig pancreatic cholesterol esterase preincubated for 5 mins by specific velocity plot analysis. Further details: species or system Sus scrofa. A digest of the protocol: as §2

Acetylcholinesterase, sequence (O42275 whole entry): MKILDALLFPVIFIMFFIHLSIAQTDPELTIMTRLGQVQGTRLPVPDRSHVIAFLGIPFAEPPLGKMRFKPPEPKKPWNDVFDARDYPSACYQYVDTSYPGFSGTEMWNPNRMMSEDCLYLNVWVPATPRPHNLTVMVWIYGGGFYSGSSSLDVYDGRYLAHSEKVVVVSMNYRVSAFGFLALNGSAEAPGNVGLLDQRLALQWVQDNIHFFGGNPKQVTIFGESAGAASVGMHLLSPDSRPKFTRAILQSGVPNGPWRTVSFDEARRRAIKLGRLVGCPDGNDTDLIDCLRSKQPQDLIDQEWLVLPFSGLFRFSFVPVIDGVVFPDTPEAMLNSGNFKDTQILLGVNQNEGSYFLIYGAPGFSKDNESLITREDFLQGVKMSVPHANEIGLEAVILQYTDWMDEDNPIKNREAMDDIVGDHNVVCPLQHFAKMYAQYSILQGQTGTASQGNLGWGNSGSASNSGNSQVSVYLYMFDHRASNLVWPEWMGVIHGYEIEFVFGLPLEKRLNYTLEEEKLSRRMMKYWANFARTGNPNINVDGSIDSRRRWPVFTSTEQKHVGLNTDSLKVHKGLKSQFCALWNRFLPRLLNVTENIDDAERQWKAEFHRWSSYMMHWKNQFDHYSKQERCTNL

Consider `O=C1NC(=O)/C(=C/c2ccc(C(=O)O)cc2)S1`, for which the negative logarithm of the IC50 (pIC50) (in assay [1]; at Acetylcholinesterase) was below 4.00 throughout.
Take `CCCc1ccccc1NC(=O)[C@H](Cc1ccc(O)cc1)NC(=O)c1ccc(/C=C2\SC(=S)NC2=O)cc1`: the figures for the pIC50 (in assay [1]; against Acetylcholinesterase) were 4.84 and 4.24, respectively.
For `CCCc1ccccc1NC(=O)[C@H](C)NC(=O)c1ccc(/C=C2\SC(=O)NC2=O)cc1`, in that order: 4.27 and below 4.00.
With `CCCc1ccccc1NC(=O)[C@H](CO)NC(=O)c1ccc(/C=C2\SC(=O)NC2=O)cc1`, the Ratio IC50 in assay [2] was above 15. Moreover, the negative logarithm of the IC50 (pIC50) in assay [1] was 5.24; against Acetylcholinesterase it was below 4.00. The Activity in the assay listed under Sus scrofa [3] came to 12%.
In the case of `CCCc1ccccc1NC(=O)[C@H](C)NC(=O)c1ccc(/C=C2\SC(=S)NC2=O)cc1`, the values for the pIC50 (in assay [1]; on Acetylcholinesterase) were 4.30 and below 4.00, respectively.
For `CCCc1ccccc1NC(=O)[C@H](COC(C)(C)C)NC(=O)c1ccc(/C=C2\SC(=S)NC2=O)cc1`, in that order: 5.22 and 4.67.
For the compound `O=C1NC(=S)S/C1=C\c1ccc(C(=O)O)cc1`, the pIC50 (in assay [1]; against Acetylcholinesterase) was below 4.00 throughout.
With `CCCc1ccccc1OCC(O)COc1ccc(/C=C2\SC(=S)NC2=O)cc1` (racemic), the Ratio in the assay filed under Sus scrofa [4] came out at 5.5. For the same compound, in assay [5], the pKi is 5.91. Moreover, the negative-log IC50 (pIC50) in assay [1] was 5.75; at Acetylcholinesterase, 5.29. The Activity in the assay filed under Sus scrofa [3] was 18%.
`CCCc1ccccc1NC(=O)[C@H](Cc1ccccc1)NC(=O)c1ccc(/C=C2\SC(=S)NC2=O)cc1`: the negative logarithm of the IC50 (pIC50) was 4.40 in assay [1] and 4.37 at Acetylcholinesterase.
As to `CCCc1ccccc1NC(=O)[C@H](CO)NC(=O)c1ccc(/C=C2\SC(=S)NC2=O)cc1`, the pIC50 in assay [1] was 4.51; against Acetylcholinesterase it was below 4.00.
For `O=C1NC(=O)/C(=C/c2ccccc2)S1` the same measures were below 4.00 and below 4.00.
In the case of `CCCc1ccccc1OCC(O)COc1ccc(/C=C2\SC(=O)NC2=O)cc1` (racemic), the Ratio IC50 in assay [2] is above 15. In addition, the pIC50 is 5.23 in assay [1] and below 4.00 against Acetylcholinesterase. Also, the Activity in the assay listed under Sus scrofa [3] was found to be 17%.
Consider `CCCc1ccccc1NC(=O)[C@H](COC(C)(C)C)NC(=O)c1ccc(/C=C2\SC(=O)NC2=O)cc1`, for which the negative logarithm of the IC50 (pIC50) was 4.07 in assay [1] and 4.18 on Acetylcholinesterase.
Consider `CCCc1ccccc1NC(=O)[C@H](Cc1ccccc1)NC(=O)c1ccc(/C=C2\SC(=O)NC2=O)cc1`, for which the pIC50 is 4.40 in assay [1] and 4.85 against Acetylcholinesterase.
As to `CCCc1ccccc1NC(=O)[C@H](COCc1ccccc1)NC(=O)c1ccc(/C=C2\SC(=S)NC2=O)cc1`, in assay [2], the Ratio IC50 came to 17. The negative logarithm of the IC50 (pIC50) was 5.84 in assay [1] and 4.60 on Acetylcholinesterase. Also, the Activity in the assay filed under Sus scrofa [3] worked out at 25%.
